Experimental data taken from ChEMBL document CHEMBL4138103, “Discovery of efficient stimulators for adult hippocampal neurogenesis based on scaffolds in dragon's blood” (Eur J Med Chem, 2017).
Active and inactive are the calls of the source. The calls are words filed in the database; no cut-off is given here.

Columns and labels:
[1] = Cytotoxicity against human SH-SY5Y cells assessed as cell survival at 100 uM after 24 hrs by MTT assay relative to control; format: cell-based; conditions: read-out: Survival
Summary of the method: (§1)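 SH-SY5Y human neuroblastoma cells seeded at 5 × 10⁴ cells/mL, incubated 24 h at 37 °C, then exposed to compounds at final concentrations of […] for 24 h. MTT added for a further 4 h at 37 °C. Absorbance read at 570 nm and reported as percent viability. Five parallel samples per condition.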

[2] = Cytotoxicity against human SH-SY5Y cells assessed as cell survival at 500 uM after 24 hrs by MTT assay relative to control; format: cell-based; conditions: read-out: Survival; summary of the method: as §1
[3] = Cytotoxicity against human SH-SY5Y cells assessed as cell survival at 1000 uM after 24 hrs by MTT assay relative to control; format: cell-based; conditions: read-out: Survival; summary of the method: as §1
Rattus norvegicus [4] = assay: In vivo neurogenic activity in Sprague-Dawley rat neural progenitor cells at 2.2 mg/kg, ip qd pretreated for 28 days followed by BrdU addition at 2 hrs interval for twice on day 29 measured after 24 hrs by BrdU incorporation assay; format: functional, organism-based
Summary of the method: (§2)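 Male SD rats aged 10 weeks, acclimatized 7 days (11 weeks old at start), dosed ip once daily for 28 days with compound in soybean oil containing 10% ethanol; vehicle group received 10% ethanol in oil. On day 29, BrdU in saline given twice at 100 mg/kg, 2 h apart. Rats sacrificed 24 h after the last BrdU. BrdU+ cells in SGZ-GCL counted by DAB immunostaining of 30 µm cryosections; n = 8; mean ± SEM.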

Rattus norvegicus [5] = assay: In vivo neurogenic activity in Sprague-Dawley rat neural progenitor cells at 4 mg/kg, ip qd pretreated for 28 days followed by BrdU addition at 2 hrs interval for twice on day 29 measured after 24 hrs by BrdU incorporation assay relative to control; format: functional; summary of the method: as §2
Rattus norvegicus [6] = assay: In vivo neurogenic activity in Sprague-Dawley rat neural progenitor cells at 0.5 to 4 mg/kg, ip qd pretreated for 28 days followed by BrdU addition at 2 hrs interval for twice on day 29 measured after 24 hrs by BrdU incorporation assay; format: functional, organism-based
Summary of the method: (§3)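 Eleven-week-old SD male rats were dosed ip daily for 28 days in soybean oil with 10% ethanol, against a vehicle control. On day 29 BrdU 100 mg/kg was given twice, 2 h apart, and rats were sacrificed 24 h later. Sections were treated with HCl denaturation, BrdU antibody at 1:500 at 4 °C overnight and DAB detection. BrdU+ cells in the SGZ-GCL were counted, mean ± SEM, n = 8.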

Rattus norvegicus [7] = assay: In vivo neurogenic activity in Sprague-Dawley rat adult hippocampal at 0.05 mg/kg, ip qd preincubated for 28 days followed by BrdU addition at 2 hrs interval for twice at day 29 measured at 28 days post last dose by NeuN/BrdU double staining based immunohistochemistry assay relative to control; format: functional
Summary of the method: (§4)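 SD male rats, 11 weeks old, were given compound ip daily for 28 days in 10% ethanol/soybean oil. On day 29 they received BrdU 100 mg/kg ip twice, 2 h apart, and were perfused 28 days after the last BrdU. Fixed 30 µm cryosections were co-stained for BrdU and NeuN by fluorescence. BrdU+ cells and the BrdU+NeuN+/BrdU+ fraction were counted against vehicle, mean ± SEM, n = 8.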

Rattus norvegicus [8] = assay: In vivo neurogenic activity in Sprague-Dawley rat adult hippocampal at 0.5 mg/kg, ip qd preincubated for 28 days followed by BrdU addition at 2 hrs interval for twice at day 29 measured at 28 days post last dose by NeuN/BrdU double staining based immunohistochemistry assay relative to control; format: functional; summary of the method: as §4
Rattus norvegicus [9] = assay: Downregulation of AKT phosphorylation in Sprague-Dawley rat adult hippocampus at 0.5 to 4 mg/kg, ip qd preincubated for 28 days followed by BrdU addition at 2 hrs interval for twice on day 29 measured at 24 hrs post BrdU pulse by immunoblot assay; format: functional, organism-based; conditions: in the assay text read “Upregulation” for “Downregulation”
Summary of the method: (§5)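 Male SD rats (received at 10 weeks, acclimatized 7 days) were dosed ip once daily for 28 days. The compounds were given in soybean oil with 10% ethanol, and the vehicle group received 10% ethanol in oil. BrdU was given 100 mg/kg twice, 2 h apart, on day 29. Hippocampal tissue was taken 24 h or 28 days later. Lysates were made in RIPA with protease inhibitors and run on 12% SDS-PAGE. Akt, pAkt, ERK1/2 and pERK1/2 were immunoblotted and read by densitometry against GAPDH, normalized to vehicle = 1.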

Rattus norvegicus [10] = assay: Downregulation of ERK phosphorylation in Sprague-Dawley rat adult hippocampus at 0.5 to 4 mg/kg, ip qd preincubated for 28 days followed by BrdU addition at 2 hrs interval for twice on day 29 measured at 24 hrs post BrdU pulse by immunoblot assay; format: functional, organism-based; conditions: in the assay text read “Upregulation” for “Downregulation”; summary of the method: as §5
Rattus norvegicus [11] = assay: Downregulation of AKT phosphorylation in Sprague-Dawley rat adult hippocampus at 0.05 to 0.5 mg/kg, ip qd preincubated for 28 days followed by BrdU addition at 2 hrs interval for twice on day 29 measured at 28 days post BrdU pulse by immunoblot assay; format: functional, organism-based; summary of the method: as §5
Rattus norvegicus [12] = assay: Downregulation of ERK phosphorylation in Sprague-Dawley rat adult hippocampus at 0.05 to 0.5 mg/kg, ip qd preincubated for 28 days followed by BrdU addition at 2 hrs interval for twice on day 29 measured at 28 days post BrdU pulse by immunoblot assay; format: functional, organism-based; summary of the method: as §5
Rattus norvegicus [13] = assay: Effect on AKT expression in Sprague-Dawley rat adult hippocampus at 0.5 to 4 mg/kg, ip qd preincubated for 28 days followed by BrdU addition at 2 hrs interval for twice on day 29 measured at 24 hrs post BrdU pulse by immunoblot assay; format: functional, organism-based; summary of the method: as §5
Rattus norvegicus [14] = assay: Effect on ERK expression in Sprague-Dawley rat adult hippocampus at 0.5 to 4 mg/kg, ip qd preincubated for 28 days followed by BrdU addition at 2 hrs interval for twice on day 29 measured at 24 hrs post BrdU pulse by immunoblot assay; format: functional, organism-based; summary of the method: as §5
Rattus norvegicus [15] = assay: Effect on AKT expression in Sprague-Dawley rat adult hippocampus at 0.05 to 0.5 mg/kg, ip qd preincubated for 28 days followed by BrdU addition at 2 hrs interval for twice on day 29 measured at 28 days post BrdU pulse by immunoblot assay; format: functional, organism-based; summary of the method: as §5
Rattus norvegicus [16] = assay: Effect on ERK expression in Sprague-Dawley rat adult hippocampus at 0.05 to 0.5 mg/kg, ip qd preincubated for 28 days followed by BrdU addition at 2 hrs interval for twice on day 29 measured at 28 days post BrdU pulse by immunoblot assay; format: functional, organism-based; summary of the method: as §5
[17] = Drug uptake in mouse brain at 20 mg/kg, po via gavage by HPLC-MS/MS analysis; format: ADME, organism-based; conditions: in vivo, read-out: Drug uptake
Rattus norvegicus [18] = assay: In vivo neurogenic activity in Sprague-Dawley rat neural progenitor cells at 0.5 mg/kg, ip qd pretreated for 28 days followed by BrdU addition at 2 hrs interval for twice on day 29 measured after 24 hrs by BrdU incorporation assay; format: functional, organism-based; summary of the method: as §3

Row | Compound | viability at 24 h, 100 µM [1] [%] | viability at 24 h, 500 µM [2] [%] | viability at 24 h, 1000 µM [3] [%] | Activity (Rattus norvegicus [4]) | Activity (Rattus norvegicus [5]) | other results
1 | COc1ccc(C#Cc2ccc3c(c2)OCO3)cc1 | 75.9 | 69.1 | 63.8 | inactive | – | –
2 | O=C(Nc1ccc(/C=C/c2ccc3c(c2)OCO3)cc1)c1ccccc1 | 98.6 | 99.3 | 85 | – | – | fold change (FC) (Rattus norvegicus [5]): 2.2 - 3.5; Activity (Rattus norvegicus [6]): Active; fold change (FC) (Rattus norvegicus [7]): 1.6; fold change (FC) (Rattus norvegicus [8]): 3.2; Activity (Rattus norvegicus [9]): Active; Activity (Rattus norvegicus [10]): Active; Activity (Rattus norvegicus [11]): Active; Activity (Rattus norvegicus [12]): Active; Activity (Rattus norvegicus [13]): Active; Activity (Rattus norvegicus [14]): Active; Activity (Rattus norvegicus [15]): Active; Activity (Rattus norvegicus [16]): Active
3 | CC(=O)Oc1ccc(/C=C/c2ccc3c(c2)OCO3)cc1 | 84.5 | 21.3 | 17.8 | inactive | – | –
4 | CCC(=O)Nc1ccc(/C=C/c2ccc3c(c2)OCO3)cc1 | 85.9 | 80.6 | 61.5 | Active | – | –
5 | CC(=O)N(C)c1ccc(/C=C/c2ccc3c(c2)OCO3)cc1 | 50.4 | 15.8 | 5.89 | – | inactive | –
6 | O=C(Nc1ccc(/C=C/c2ccc3c(c2)OCO3)cc1)c1cccs1 | 62.5 | 54.4 | 49.1 | – | Active | –
7 | CN(C)c1ccc(/C=C/c2ccc3c(c2)OCO3)cc1 | 83.3 | 51.2 | 52.6 | – | Active | –
8 | COc1ccc(/C=C/c2ccc(NC(C)=O)cc2)cc1OC | 68 | 56.5 | 31.3 | inactive | – | –
9 | Oc1ccc(/C=C/c2ccc3c(c2)OCO3)cc1 | 39.5 | 20.1 | 14.4 | inactive | – | –
10 | CC(C)C(=O)Nc1ccc(/C=C/c2ccc3c(c2)OCO3)cc1 | 50.9 | 48.4 | 42 | – | – | fold change (FC) (Rattus norvegicus [5]): 2.2 - 3.5; Activity (Rattus norvegicus [6]): Active
11 | COc1cccc(NCC(F)Cn2c3ccc(Br)cc3c3cc(Br)ccc32)c1 (centres undefined) | – | – | – | – | – | concentration [17]: 900 nM
12 | COc1cc(/C=C/c2ccc(OC(C)=O)cc2)cc(OC)c1 | 6.48 | 13.9 | 6.75 | – | Active | Activity (Rattus norvegicus [18]): inactive
13 | O=C(Nc1ccc(/C=C/c2ccc3c(c2)OCO3)cc1)C(F)(F)F | 75.2 | 53.4 | 41.5 | – | inactive | –
14 | CC(=O)Nc1ccc(C#Cc2ccc3c(c2)OCO3)cc1 | 63.2 | 51.3 | 35.2 | – | inactive | –
15 | COc1cc(/C=C/c2ccc(O)cc2)cc(OC)c1 [PTEROSTILBENE] | -0.58 | 32.7 | 51.4 | – | Active | –
16 | COc1cc(/C=C/c2ccc(NC(C)=O)cc2)cc(OC)c1 | 54.5 | 48.5 | 45.2 | – | Active | –
17 | COc1ccc(/C=C/c2ccc(NC(C)=O)cc2)cc1 | 70 | 52.2 | 40.7 | inactive | – | –
18 | CCOc1ccc(C#Cc2ccc3c(c2)OCO3)cc1 | 56.5 | 41 | 38.1 | – | inactive | –
19 | O=C(Nc1ccc(/C=C/c2ccc3c(c2)OCO3)cc1)C1CC1 | 98.9 | 97.3 | 85.3 | – | – | fold change (FC) (Rattus norvegicus [5]): 2.2 - 3.5; Activity (Rattus norvegicus [6]): Active
20 | CC(=O)Nc1cccc(C#Cc2ccc3c(c2)OCO3)c1 | 70.6 | 62.9 | 55.3 | inactive | – | –
21 | CS(=O)(=O)Nc1ccc(/C=C/c2ccc3c(c2)OCO3)cc1 | 72.5 | 68.9 | 62.3 | – | – | fold change (FC) (Rattus norvegicus [5]): 2.2 - 3.5; Activity (Rattus norvegicus [6]): Active
22 | CC(=O)Nc1ccc(CCc2ccc3c(c2)OCO3)cc1 | 90.3 | 79.4 | 68.8 | inactive | – | –
23 | COc1ccc(OCC#Cc2ccc3c(c2)OCO3)cc1 | 44.1 | 79.7 | 36.3 | Active | – | –
